Data taken from ChEMBL document CHEMBL1122046, “Quaternary heterocyclylamino beta-lactams: a generic alternative to the classical acylamino side chain” (1982).
Converted amounts (≈) assume the structure as drawn.

Columns and labels:
Salmonella [1] = assay: Inhibition zone diameter against aerobic organism Salmonella strain 826
Klebsiella = assay: Inhibition zone diameter against aerobic organism Klebsiella species strain 2921
Serratia marcescens [2] = assay: Inhibition zone diameter against aerobic organism Serratia marcescenes strain 2855
Staphylococcus aureus [3] = assay: Inhibition zone diameter against aerobic organism Staphylococcus aureus strain 2314
Pseudomonas aeruginosa [4] = assay: Inhibition zone diameter against aerobic organism Pseudomonas aeruginosa strain 3350
Streptococcus pyogenes [5] = assay: Inhibition zone diameter against aerobic organism Streptococcus pyogenes strain 2874
Morganella morganii [6] = assay: Disk zone diameter (25 ug/disk) against aerobic organism Morganella morganii strain 2834
Escherichia coli = assay: MIC against aerobic organism Escherichia coli strain 2891; assay type: functional; details: Escherichia coli; read-out: MIC
Procedure, shortened: (§1)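 Agar-dilution MIC in µg/mL against aerobic bacterial strains on tryptocase soy agar, with inoculum applied as spots. Most series used 10^5 cfu per spot, and a later series used 10^4 cfu per spot. In some tables, footnoted strains were instead tested on Mueller-Hinton or nutrient agar. β-Lactamase-producing strains are flagged.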

Klebsiella aerogenes [7] = assay: Minimum inhibitory concentration against aerobic organism Enterobacter aerogenes strain 2828; assay type: functional
Procedure, shortened: as §1

Enterobacter cloacae = assay: Minimum inhibitory concentration against aerobic organism Enterobacter cloacae strain 2646; assay type: functional; details: Enterobacter cloacae; read-out: MIC
Procedure, shortened: as §1

Klebsiella pneumoniae [8] = assay: Minimum inhibitory concentration against aerobic organism Klebsiella pneumoniae strain 4005; assay type: functional
Procedure, shortened: as §1

Morganella morganii [9] = assay: Minimum inhibitory concentration against aerobic organism Morganella morganii strain 2833; assay type: functional; details: Morganella morganii; read-out: MIC
Procedure, shortened: as §1

Pseudomonas aeruginosa [10] = assay: Minimum inhibitory concentration against aerobic organism Pseudomonas aeruginosa strain 2835; assay type: functional
Procedure, shortened: as §1

Proteus mirabilis = assay: Minimum inhibitory concentration against aerobic organism Proteus mirabilis strain 2830; assay type: functional; details: Proteus mirabilis; read-out: MIC
Procedure, shortened: as §1

Proteus vulgaris = assay: Minimum inhibitory concentration against aerobic organism Proteus vulgaris strain 2829; assay type: functional; details: Proteus vulgaris; read-out: MIC
Procedure, shortened: as §1

Salmonella [11] = assay: Minimum inhibitory concentration against aerobic organism Salmonella strain 3860; assay type: functional
Procedure, shortened: as §1

Staphylococcus aureus [12] = assay: Minimum inhibitory concentration against aerobic organism Staphylococcus aureus strain 2865; assay type: functional
Procedure, shortened: as §1

Staphylococcus aureus [13] = assay: Minimum inhibitory concentration against aerobic organism Staphylococcus aureus strain 2868; assay type: functional; details: Staphylococcus aureus; read-out: MIC
Procedure, shortened: as §1

Enterococcus faecalis = assay: Minimum inhibitory concentration against aerobic organism Streptococcus faecalis strain 2864; assay type: functional
Procedure, shortened: as §1

Klebsiella aerogenes [14] = assay: Minimum inhibitory concentration against aerobic organism Enterobacter aerogenes strain 2906; assay type: functional; details: Klebsiella aerogenes; read-out: MIC
Procedure, shortened: as §1

Klebsiella pneumoniae [15] = assay: Minimum inhibitory concentration against aerobic organism Klebsiella pneumoniae strain 2882; assay type: functional; details: Klebsiella pneumoniae; read-out: MIC
Procedure, shortened: as §1

[16] = Minimum inhibitory concentration against aerobic organism Salmonella schottmuelleri strain 2837; assay type: functional; details: Salmonella; read-out: MIC
Procedure, shortened: as §1

Serratia marcescens [17] = assay: Minimum inhibitory concentration against aerobic organism Serratia marcescens strain 2852; assay type: functional; details: Serratia marcescens; read-out: MIC
Procedure, shortened: as §1

Streptococcus pyogenes [18] = assay: Minimum inhibitory concentration against aerobic organism Streptococcus pyogenes strain 3124; assay type: functional; details: Streptococcus pyogenes; read-out: MIC
Procedure, shortened: as §1

Shigella = assay: Minimum inhibitory concentration against aerobic organism Shigella species strain 2880; assay type: functional; details: Shigella; read-out: MIC
Procedure, shortened: as §1

| SMILES | MIC (Escherichia coli) | MIC (Klebsiella aerogenes [7]) | MIC (Enterobacter cloacae) | MIC (Klebsiella pneumoniae [8]) | MIC (Morganella morganii [9]) | MIC (Pseudomonas aeruginosa [10]) | MIC (Proteus mirabilis) | MIC (Proteus vulgaris) | MIC (Salmonella [11]) | MIC (Staphylococcus aureus [12]) | MIC (Staphylococcus aureus [13]) | MIC (Enterococcus faecalis) | other results |
| --- | --- | --- | --- | --- | --- | --- | --- | --- | --- | --- | --- | --- | --- |
| CC(O)[C@H]1C(=O)N2C(C(=O)[O-])=C(SCCNc3cccc[n+]3C)C[C@H]12 (stereo partly specified) | – | – | – | – | – | – | – | – | – | – | – | – | zone diameter (Salmonella [1]): 27.5 mm; zone diameter (Klebsiella): 26 mm; zone diameter (Serratia marcescens [2]): 26 mm; zone diameter (Staphylococcus aureus [3]): 42.5 mm; zone diameter (Pseudomonas aeruginosa [4]): 17.5 mm; zone diameter (Streptococcus pyogenes [5]): 37 mm; zone diameter (Morganella morganii [6]): 27 mm |
| O=C([O-])CSc1nnc(SCC2=C(C(=O)[O-])N3C(=O)[C@@H](Nc4cc[n+](Cc5ccccc5)cc4)[C@H]3SC2)s1.[Na+] | < 0.125 µg/mL | 0.5 µg/mL | 0.05 µg/mL | 1 µg/mL | 16 µg/mL | 128 µg/mL | 64 µg/mL | < 0.125 µg/mL | 0.25 µg/mL | 1 µg/mL | 4 µg/mL | > 128 µg/mL | – |
| Cn1nnnc1SCC1=C(C(=O)[O-])N2C(=O)[C@@H](Nc3cc[n+](COCC(Cl)(Cl)Cl)cc3C(=O)[O-])[C@H]2SC1.[Na+] | 64 µg/mL | > 128 µg/mL | > 128 µg/mL | > 128 µg/mL | > 128 µg/mL | > 128 µg/mL | > 128 µg/mL | > 128 µg/mL | > 128 µg/mL | > 128 µg/mL | > 128 µg/mL | > 128 µg/mL | – |
| Cn1nnnc1SCC1=C(C(=O)[O-])N2C(=O)[C@@H](Nc3cc[n+](Cc4ccccc4)cc3)[C@H]2SC1 | 0.06 µg/mL (≈ 0.121 µM) | 2 µg/mL (≈ 4.04 µM) | 1 µg/mL (≈ 2.02 µM) | 8 µg/mL (≈ 16.1 µM) | 16 µg/mL (≈ 32.3 µM) | > 128 µg/mL | 32 µg/mL (≈ 64.6 µM) | 1 µg/mL (≈ 2.02 µM) | 1 µg/mL (≈ 2.02 µM) | 0.25 µg/mL (≈ 0.504 µM) | 4 µg/mL (≈ 8.07 µM) | 128 µg/mL (≈ 258 µM) | MIC (Klebsiella aerogenes [14]): 8 µg/mL (≈ 16.1 µM); MIC (Klebsiella pneumoniae [15]): 0.25 µg/mL (≈ 0.504 µM); MIC [16]: < 0.004 µg/mL; MIC (Serratia marcescens [17]): 64 µg/mL (≈ 129 µM); MIC (Streptococcus pyogenes [18]): 0.015 µg/mL (≈ 0.0303 µM); MIC (Shigella): < 0.004 µg/mL |
| O=C(Cc1cccs1)N[C@@H]1C(=O)N2C(C(=O)[O-])=C(C[n+]3ccccc3)CS[C@H]12 [CEPHALORIDINE] | > 128 µg/mL | 8 µg/mL (≈ 19.3 µM) | > 128 µg/mL | 0.25 µg/mL (≈ 0.602 µM) | > 128 µg/mL | > 128 µg/mL | 16 µg/mL (≈ 38.5 µM) | > 128 µg/mL | 0.5 µg/mL (≈ 1.2 µM) | 0.25 µg/mL (≈ 0.602 µM) | 4 µg/mL (≈ 9.63 µM) | 64 µg/mL (≈ 154 µM) | – |
| CCO[n+]1ccc(N[C@@H]2C(=O)N3C(C(=O)[O-])=C(CSc4nnnn4C)CS[C@H]23)cc1 | 0.125 µg/mL (≈ 0.278 µM) | 32 µg/mL (≈ 71.2 µM) | 1 µg/mL (≈ 2.22 µM) | 128 µg/mL (≈ 285 µM) | > 128 µg/mL | > 128 µg/mL | > 128 µg/mL | 0.25 µg/mL (≈ 0.556 µM) | 128 µg/mL (≈ 285 µM) | 8 µg/mL (≈ 17.8 µM) | > 128 µg/mL | > 128 µg/mL | – |
| O=C([O-])C1=C(Cl)CS[C@@H]2[C@H](Nc3cc[n+](Cc4ccccc4)cc3)C(=O)N12 | 0.25 µg/mL (≈ 0.622 µM) | 8 µg/mL (≈ 19.9 µM) | 4 µg/mL (≈ 9.95 µM) | 64 µg/mL (≈ 159 µM) | > 128 µg/mL | > 128 µg/mL | > 128 µg/mL | < 0.125 µg/mL | 128 µg/mL (≈ 319 µM) | 2 µg/mL (≈ 4.98 µM) | 128 µg/mL (≈ 319 µM) | > 128 µg/mL | – |
| Cn1nnnc1SCC1=C(C(=O)[O-])N2C(=O)[C@@H](Nc3cc[n+](Cc4ccc(F)cc4)cc3)[C@H]2SC1 | < 0.06 µg/mL | 1 µg/mL (≈ 1.95 µM) | 0.125 µg/mL (≈ 0.243 µM) | 8 µg/mL (≈ 15.6 µM) | 32 µg/mL (≈ 62.3 µM) | > 128 µg/mL | 64 µg/mL (≈ 125 µM) | 0.25 µg/mL (≈ 0.487 µM) | 4 µg/mL (≈ 7.79 µM) | 0.5 µg/mL (≈ 0.974 µM) | 1 µg/mL (≈ 1.95 µM) | 128 µg/mL (≈ 249 µM) | – |
| CCOC(=S)SCC1=C(C(=O)[O-])N2C(=O)[C@@H](Nc3cc[n+](Cc4ccccc4)cc3)[C@H]2SC1 | 1 µg/mL (≈ 1.99 µM) | > 128 µg/mL | 4 µg/mL (≈ 7.97 µM) | > 128 µg/mL | > 128 µg/mL | > 128 µg/mL | > 128 µg/mL | 8 µg/mL (≈ 15.9 µM) | 4 µg/mL (≈ 7.97 µM) | 1 µg/mL (≈ 1.99 µM) | 4 µg/mL (≈ 7.97 µM) | > 128 µg/mL | – |
| CN(C)CCn1nnnc1SCC1=C(C(=O)[O-])N2C(=O)[C@@H](Nc3cc[n+](Cc4ccccc4)cc3)[C@H]2SC1 | < 0.06 µg/mL | 0.5 µg/mL (≈ 0.905 µM) | 0.25 µg/mL (≈ 0.452 µM) | 4 µg/mL (≈ 7.24 µM) | 64 µg/mL (≈ 116 µM) | > 128 µg/mL | 128 µg/mL (≈ 232 µM) | 0.125 µg/mL (≈ 0.226 µM) | 2 µg/mL (≈ 3.62 µM) | 0.5 µg/mL (≈ 0.905 µM) | 4 µg/mL (≈ 7.24 µM) | 128 µg/mL (≈ 232 µM) | – |
